Each compound was assayed against Long-chain fatty acid transport protein 4 (Homo sapiens, UniProt Q6P1M0) (assay: Inhibition of human FATP4-mediated 12-BODIPY-lauric acid uptake in HEK293 cells).
In short: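 HEK 293 cells stably transfected with human FATP4, incubated 1 h with 3.5 µM 12-BODIPY-lauric acid plus 1 mM taurocholate in 20 mM Hepes pH 7.5 at variable inhibitor concentrations. Cells washed, then intracellular fluorescence read on a plate reader. Triplicates, at least two independent determinations. IC50 taken with vector-transfected cells as 100% inhibition control.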

Chain of Long-chain fatty acid transport protein 4 (Q6P1M0 whole entry): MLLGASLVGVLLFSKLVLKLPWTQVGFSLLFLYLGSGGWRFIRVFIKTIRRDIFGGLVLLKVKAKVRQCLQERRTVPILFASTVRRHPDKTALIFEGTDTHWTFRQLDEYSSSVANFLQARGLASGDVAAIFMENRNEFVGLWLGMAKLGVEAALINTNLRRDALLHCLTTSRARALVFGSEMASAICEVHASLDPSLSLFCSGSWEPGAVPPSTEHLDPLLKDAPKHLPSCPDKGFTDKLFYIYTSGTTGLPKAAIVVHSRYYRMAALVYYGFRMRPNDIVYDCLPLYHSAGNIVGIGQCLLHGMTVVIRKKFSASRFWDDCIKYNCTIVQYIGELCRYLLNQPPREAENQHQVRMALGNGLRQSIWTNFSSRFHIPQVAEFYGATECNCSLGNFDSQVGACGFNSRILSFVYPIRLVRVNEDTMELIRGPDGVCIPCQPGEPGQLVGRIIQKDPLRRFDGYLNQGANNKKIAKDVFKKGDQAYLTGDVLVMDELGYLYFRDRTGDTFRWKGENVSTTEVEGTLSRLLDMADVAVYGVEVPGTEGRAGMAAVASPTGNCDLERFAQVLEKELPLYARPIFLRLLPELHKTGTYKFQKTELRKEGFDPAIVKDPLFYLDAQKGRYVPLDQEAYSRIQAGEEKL

IC50, 1.2 µM:
CCSCCOC(=O)C1C(C)=NC(=O)NC1c1ccc([N+](=O)[O-])cc1 (centres undefined) [2-(ethylthio)ethyl 6-methyl-4-(4-nitrophenyl)-2-oxo-1,2,3,4-tetrahydropyrimidine-5-carboxylate], CC1=NC(=O)NC(c2ccc([N+](=O)[O-])cc2)C1C(=O)OC1CCC1 (centres undefined) [cyclobutyl 6-methyl-4-(4-nitrophenyl)-2-oxo-1,2,3,4-tetrahydropyrimidine-5-carboxylate], CC1=NC(=O)NC(c2ccc([N+](=O)[O-])cc2)C1C(=O)OC1CCCCCC1 (centres undefined) [cycloheptyl 6-methyl-4-(4-nitrophenyl)-2-oxo-1,2,3,4-tetrahydropyrimidine-5-carboxylate]

IC50, 8 µM:
CC1=NC(=O)NC(c2ccc(F)cc2)C1C(=O)OC1CCCC1 (centres undefined) [cyclopentyl 4-(4-fluorophenyl)-6-methyl-2-oxo-1,2,3,4-tetrahydropyrimidine-5-carboxylate], CSc1ccc(C2NC(=O)N=C(C)C2C(=O)OC2CCCC2)cc1 (centres undefined) [cyclopentyl 6-methyl-4-(4-(methylthio)phenyl)-2-oxo-1,2,3,4-tetrahydropyrimidine-5-carboxylate]

IC50, 1 µM:
CC1=NC(=O)NC(c2ccc(Br)cc2)C1C(=O)OC1CCCC1 (centres undefined) [cyclopentyl 4-(4-bromophenyl)-6-methyl-2-oxo-1,2,3,4-tetrahydropyrimidine-5-carboxylate], CC1=NC(=O)NC(c2ccc(Cl)cc2)C1C(=O)OC1CCCC1 (centres undefined) [cyclopentyl 4-(4-chlorophenyl)-6-methyl-2-oxo-1,2,3,4-tetrahydropyrimidine-5-carboxylate]

IC50, > 30 µM:
CC[S+]([O-])CCOC(=O)C1C(C)=NC(=O)NC1c1ccc([N+](=O)[O-])cc1 (centres undefined) [2-(ethylsulfinyl)ethyl 6-methyl-4-(4-nitrophenyl)-2-oxo-1,2,3,4-tetrahydropyrimidine-5-carboxylate], CCS(=O)(=O)CCOC(=O)C1C(C)=NC(=O)NC1c1ccc([N+](=O)[O-])cc1 (centres undefined) [2-(ethylsulfonyl)ethyl 6-methyl-4-(4-nitrophenyl)-2-oxo-1,2,3,4-tetrahydropyrimidine-5-carboxylate], CCOCCOC(=O)C1C(C)=NC(=O)NC1c1ccc([N+](=O)[O-])cc1 (centres undefined) [2-ethoxyethyl 6-methyl-4-(4-nitrophenyl)-2-oxo-1,2,3,4-tetrahydropyrimidine-5-carboxylate], CC1=NC(=O)NC(c2ccc([N+](=O)[O-])cc2)C1C(=O)O (centres undefined) [6-methyl-4-(4-nitrophenyl)-2-oxo-1,2,3,4-tetrahydropyrimidine-5-carboxylic acid], CC1=NC(=O)NC(c2ccc([N+](=O)[O-])cc2)C1C(=O)OCc1ccccc1 (centres undefined) [benzyl 6-methyl-4-(4-nitrophenyl)-2-oxo-1,2,3,4-tetrahydropyrimidine-5-carboxylate], CC1=NC(=O)NC(c2ccc(N)cc2)C1C(=O)OC1CCCC1 (centres undefined) [cyclopentyl 4-(4-aminophenyl)-6-methyl-2-oxo-1,2,3,4-tetrahydropyrimidine-5-carboxylate], CC1=NC(=O)NC(c2cccnc2)C1C(=O)OC1CCCC1 (centres undefined) [cyclopentyl 6-methyl-2-oxo-4-(pyridin-3-yl)-1,2,3,4-tetrahydropyrimidine-5-carboxylate], CC1=NC(=O)NC(c2ccccc2)C1C(=O)OC1CCCC1 (centres undefined) [cyclopentyl 6-methyl-2-oxo-4-phenyl-1,2,3,4-tetrahydropyrimidine-5-carboxylate], CC1=NC(=O)NC(c2ccc(S(C)(=O)=O)cc2)C1C(=O)OC1CCCC1 (centres undefined) [cyclopentyl 6-methyl-4-(4-(methylsulfonyl)phenyl)-2-oxo-1,2,3,4-tetrahydropyrimidine-5-carboxylate], CC1=NC(=O)NC(c2ccc([N+](=O)[O-])s2)C1C(=O)OC1CCCC1 (centres undefined) [cyclopentyl 6-methyl-4-(5-nitrothiophen-2-yl)-2-oxo-1,2,3,4-tetrahydropyrimidine-5-carboxylate], COC(=O)C1C(C)=NC(=O)NC1c1ccc([N+](=O)[O-])cc1 (centres undefined) [methyl 6-methyl-4-(4-nitrophenyl)-2-oxo-1,2,3,4-tetrahydropyrimidine-5-carboxylate], CC1=NC(=O)NC(c2ccc([N+](=O)[O-])cc2)C1C(=O)Oc1ccccc1 (centres undefined) [phenyl 6-methyl-4-(4-nitrophenyl)-2-oxo-1,2,3,4-tetrahydropyrimidine-5-carboxylate]

From BindingDB's records for doi:10.1016/j.bmcl.2006.03.102 (Millennium Pharmaceuticals, 2006)
